Reference: ChEMBL document CHEMBL1157537 (J Med Chem, 2008)
Calls of active or inactive are those of the source. The calls are words filed in the database; no cut-off is given here.

What was measured:
[1] = target: T1, Glucocorticoid receptor (Homo sapiens) (UniProt P04150); test: Antagonist activity at human glucocorticoid receptor relative to Dexamethasone; assay type: functional
T1 sequence (whole entry): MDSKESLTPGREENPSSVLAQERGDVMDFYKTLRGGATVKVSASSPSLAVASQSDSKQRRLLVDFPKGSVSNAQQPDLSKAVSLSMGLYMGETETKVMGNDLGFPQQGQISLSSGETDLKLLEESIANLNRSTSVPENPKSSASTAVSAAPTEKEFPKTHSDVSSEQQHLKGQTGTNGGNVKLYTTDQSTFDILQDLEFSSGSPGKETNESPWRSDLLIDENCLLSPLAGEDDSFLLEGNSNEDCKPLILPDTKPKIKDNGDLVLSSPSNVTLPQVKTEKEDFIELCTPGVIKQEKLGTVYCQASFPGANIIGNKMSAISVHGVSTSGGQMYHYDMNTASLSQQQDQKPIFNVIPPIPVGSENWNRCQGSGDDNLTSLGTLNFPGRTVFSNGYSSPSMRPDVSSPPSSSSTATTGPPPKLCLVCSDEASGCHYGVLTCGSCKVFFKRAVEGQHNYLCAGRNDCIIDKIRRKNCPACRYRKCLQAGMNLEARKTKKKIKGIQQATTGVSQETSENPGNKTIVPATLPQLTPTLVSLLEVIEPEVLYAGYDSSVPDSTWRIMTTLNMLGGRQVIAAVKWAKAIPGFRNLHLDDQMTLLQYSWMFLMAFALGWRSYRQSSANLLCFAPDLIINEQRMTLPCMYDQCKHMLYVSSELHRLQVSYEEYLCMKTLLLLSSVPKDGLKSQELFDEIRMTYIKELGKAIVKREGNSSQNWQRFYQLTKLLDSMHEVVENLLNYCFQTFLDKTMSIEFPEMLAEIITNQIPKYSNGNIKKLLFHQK

[2] = tested on: Oryctolagus cuniculus; test: Progestational activity in New Zealand white rabbit uterine epithelium at 0.10 mg/kg, po after 3 days by Clauberg-McPhail assay; assay type: functional, organism-based; set-up: dose 0.1 mg/kg
[3] = organism: Rattus norvegicus; test: Progestational activity in estrone-treated ovariectomized rat assessed as inhibition of medroxyprogesterone acetate-induced effect on vaginal epithelial thickness; assay type: functional, organism-based
Procedure, shortened: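 Antagonist mode of the estrone-treated ovariectomized rat multi-endpoint model: compound was combined with MPA plus estrone, with vehicle and estrone-only groups. Endpoints were uterine epithelial cell height, vaginal epithelial thickness and mammary alveolar bud proliferation.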

[4] = target: T2, Mineralocorticoid receptor (Homo sapiens) (UniProt P08235); test: Antagonist activity at human mineralocorticoid receptor relative to aldosterone; assay type: functional
T2 sequence (whole entry): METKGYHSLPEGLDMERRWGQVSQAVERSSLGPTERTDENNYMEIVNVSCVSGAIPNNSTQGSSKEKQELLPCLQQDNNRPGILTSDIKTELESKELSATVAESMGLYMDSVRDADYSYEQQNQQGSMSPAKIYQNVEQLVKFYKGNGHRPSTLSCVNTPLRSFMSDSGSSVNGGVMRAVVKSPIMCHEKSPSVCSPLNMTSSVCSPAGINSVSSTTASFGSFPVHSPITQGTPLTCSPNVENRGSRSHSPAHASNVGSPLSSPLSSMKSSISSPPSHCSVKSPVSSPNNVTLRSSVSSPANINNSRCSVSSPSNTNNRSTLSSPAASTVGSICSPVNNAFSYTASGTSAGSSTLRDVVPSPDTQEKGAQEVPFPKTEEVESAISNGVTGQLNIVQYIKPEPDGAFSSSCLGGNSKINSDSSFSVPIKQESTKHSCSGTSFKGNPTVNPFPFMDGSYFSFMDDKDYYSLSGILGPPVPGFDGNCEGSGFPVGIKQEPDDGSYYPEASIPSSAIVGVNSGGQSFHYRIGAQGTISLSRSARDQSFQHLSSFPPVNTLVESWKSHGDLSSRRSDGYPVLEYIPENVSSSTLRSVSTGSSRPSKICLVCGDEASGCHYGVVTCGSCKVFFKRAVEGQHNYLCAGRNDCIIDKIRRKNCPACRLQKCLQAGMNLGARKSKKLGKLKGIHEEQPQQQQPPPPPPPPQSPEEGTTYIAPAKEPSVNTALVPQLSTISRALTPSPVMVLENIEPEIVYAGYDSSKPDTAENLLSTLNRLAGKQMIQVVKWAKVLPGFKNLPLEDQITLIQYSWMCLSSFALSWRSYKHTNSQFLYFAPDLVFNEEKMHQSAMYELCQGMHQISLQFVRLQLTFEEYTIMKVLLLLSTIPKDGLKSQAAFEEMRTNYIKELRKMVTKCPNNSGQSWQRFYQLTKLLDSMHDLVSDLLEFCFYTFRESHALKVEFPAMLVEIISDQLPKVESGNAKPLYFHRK

[5] = target: T3, Androgen receptor (Homo sapiens) (UniProt P10275); test: Agonist activity at human androgen receptor relative to dihydrotestosterone; assay type: functional
T3 sequence (whole entry): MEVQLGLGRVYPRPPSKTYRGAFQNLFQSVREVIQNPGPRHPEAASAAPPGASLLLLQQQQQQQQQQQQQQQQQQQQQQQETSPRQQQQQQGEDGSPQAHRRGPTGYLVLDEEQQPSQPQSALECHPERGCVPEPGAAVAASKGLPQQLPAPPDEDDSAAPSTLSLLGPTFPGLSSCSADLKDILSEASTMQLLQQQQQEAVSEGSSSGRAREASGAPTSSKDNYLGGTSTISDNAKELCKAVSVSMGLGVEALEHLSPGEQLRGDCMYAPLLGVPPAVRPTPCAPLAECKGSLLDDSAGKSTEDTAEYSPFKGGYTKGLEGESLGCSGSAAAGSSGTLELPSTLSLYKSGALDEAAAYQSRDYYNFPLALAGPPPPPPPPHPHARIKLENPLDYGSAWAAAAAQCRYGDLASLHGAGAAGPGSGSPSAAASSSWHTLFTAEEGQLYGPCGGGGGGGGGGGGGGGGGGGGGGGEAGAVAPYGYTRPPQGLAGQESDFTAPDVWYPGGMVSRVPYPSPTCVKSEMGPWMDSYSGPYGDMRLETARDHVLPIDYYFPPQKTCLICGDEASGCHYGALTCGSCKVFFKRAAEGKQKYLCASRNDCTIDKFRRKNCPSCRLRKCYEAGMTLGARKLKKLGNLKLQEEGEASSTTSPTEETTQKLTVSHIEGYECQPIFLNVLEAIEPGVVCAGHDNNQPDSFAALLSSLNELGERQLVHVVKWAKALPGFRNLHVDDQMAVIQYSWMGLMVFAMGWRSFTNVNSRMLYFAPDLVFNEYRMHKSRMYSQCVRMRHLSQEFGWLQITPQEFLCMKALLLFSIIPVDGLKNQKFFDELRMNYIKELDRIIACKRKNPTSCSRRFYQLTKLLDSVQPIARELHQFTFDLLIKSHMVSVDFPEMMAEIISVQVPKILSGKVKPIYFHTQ

[6] = tested on: Cynomolgus monkey; test: Inhibition of ovulation in cynomolgus monkey assessed as reduction of progesterone level after 3 weeks; assay type: functional, organism-based; conditions: Macaca fascicularis

CC1=C[C@@H]([C@@H]2Oc3c(F)cc(F)cc3-c3ccc4c(c32)C(C)=CC(C)(C)N4)CCC1 (stereo in doubt; (-)-5c)
Efficacy [1]: 92% | Activity [2]: Active | Activity [3]: inactive | Efficacy [4]: 93% | Efficacy [5]: 177% | Activity [6]: Active
